From PubChem BioAssay
SR-BI DiI inh: mouse SR-BI HDL lipid transfer inhibition. Q61009. ldlA[mSR-BI] CHO cells, DiI-HDL uptake fluorescence, 3 h. inhibition, % at 12.5 µM. 320,000 compounds, 0.96% hits;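 active = mean replicate inhibition of at least 70% and a set share of replicates each scoring 70 or more; inconclusive = meets just one of the two criteria; inactive = fails both criteria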
Target sequence (Q61009 whole entry, looked up): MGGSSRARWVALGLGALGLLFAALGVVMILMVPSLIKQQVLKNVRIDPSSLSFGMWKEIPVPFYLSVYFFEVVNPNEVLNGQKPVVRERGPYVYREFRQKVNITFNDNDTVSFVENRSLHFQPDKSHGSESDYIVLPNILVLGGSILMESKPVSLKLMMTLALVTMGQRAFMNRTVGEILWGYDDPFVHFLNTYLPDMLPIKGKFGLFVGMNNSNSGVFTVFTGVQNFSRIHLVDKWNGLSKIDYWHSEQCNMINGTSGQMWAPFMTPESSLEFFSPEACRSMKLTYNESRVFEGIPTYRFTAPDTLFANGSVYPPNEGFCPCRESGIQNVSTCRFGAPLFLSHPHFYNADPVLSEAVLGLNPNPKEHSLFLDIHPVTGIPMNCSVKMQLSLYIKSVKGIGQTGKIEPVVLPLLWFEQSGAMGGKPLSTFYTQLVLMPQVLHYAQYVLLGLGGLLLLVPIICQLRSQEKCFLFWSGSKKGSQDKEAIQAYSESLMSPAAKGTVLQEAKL
Calb FLC: affects C. albicans growth with fluconazole. C. albicans CaCi-2 + fluconazole, Alamar Blue growth, 48 h. growth inhibition, % (no concentration beside the values). 300,000 compounds, 0.57% hits;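 active = growth inhibition above about 58% in most replicates, limit read from the data, passing the limit was not always enough; inconclusive = exactly half the replicates above a set limit; inactive = most replicates below a set limit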;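 also: all wells also contain fluconazole at 8 µg/ml as a sub-toxic cotreatment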
MIN6 prolif: induces beta-cell replication in MIN6 cells; 330,000 compounds, 0.29% hits; MIN6 cells proliferation, ATPlite luminescence, 48 h; cells starved in 0.2% serum; 100% = growth in 10% serum; proliferation, % at 10 µM; AID 2380;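 active = compounds whose signal lies at least 3.5 SD above the mean of all wells on their plate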
HTR2A ag: agonists of mouse serotonin 5-HT2A receptor (HTR2A) | P35363 | CHO-K1 mHTR2A beta-arrestin complementation, luminescence; percent of 30 µM serotonin response | activation, % at 7.6 µM | 360,000 compounds, 0.66% hits;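 active = activation above a run cutoff, the mean activation of all tested compounds plus 3 SD, cut at about 14% in these data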
Insulin prom up: MIN6 insulin promoter up-regulation; MIN6 insulin promoter-GFP reporter, high-content imaging; stronger effect = higher value; z-score at 5 µM; 190,000 compounds, 0.3% hits; AID 1625;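 active = z-score above 3 at 5 µM with at least 500 cells counted in the well; inconclusive = wells under 500 cells, flagged as cytotoxic or low count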
SR-BI DiI-HDL act: activators of SR-BI mediated HDL lipid uptake. CHO ldlA[mSR-BI] cells, DiI-HDL uptake fluorescence, 3 h; 100 = double the neutral-control signal. activation, % at 12.5 µM. 320,000 compounds, 0.096% hits. AID 504775;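 active = mean replicate activation of at least 60% and every replicate at or above 60%; inconclusive = mean or all-replicate condition met, but not both; inactive = mean below 60% and not all replicates reaching 60%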
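Test system: SR-BI-overexpressing, LDLR-lacking CHO cells; Also added: labelled HDL, 10 µg/mL; Measured by: bottom-read cell fluorescence after medium removal, ex 550/em 595 nm; Timing: 3 h uptake period with compound, 37 °C; Buffer or medium: F12, 0.5% BSA, 25 mM HEPES; Doses: single compound concentration, delivered by pin transfer.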
Numbers stand for hits; . = inactive; ? = inconclusive; / = not tested or not shown. Sampled rows, rich in hits. Any-hit rate of the full collection: about 2.4%.

SMILES	SR-BI DiI inh	Calb FLC	MIN6 prolif	HTR2A ag	Insulin prom up	SR-BI DiI-HDL act
c1ccc(-c2nnc(-c3ccccn3)nn2)nc1	.	.	.	.	/	.
Cc1nc(-c2ccc(S(=O)(=O)NCc3cccnc3)s2)cs1	.	.	.	.	/	.
COc1ccc(S(=O)(=O)N2CCOC2CNC(=O)C(=O)NCCc2c[nH]c3ccccc23)cc1C (configuration not stated)	.	.	.	.	.	.
Oc1ccc(Nc2ncnc3c2oc2ccccc23)cc1	.	.	.	.	/	.
Cc1ccc(C(=O)c2coc3c2C(=O)C(=O)c2ccccc2-3)cc1	.	80	.	.	.	.
CC(=O)Nc1ccc(Oc2cnc3ccccc3n2)cc1	.	.	.	.	.	.
NC(=S)NNc1ccnc2cc(Cl)ccc12	90.3	.	.	.	.	.
CCn1nnnc1NC(=O)c1cc(Cl)c(OC)c(Cl)c1	.	76.0	.	.	.	.
O=C1C(Nc2ccccc2)=C2CCCC=C2N1c1ccccc1	79	.	.	.	.	.
O=[N+]([O-])c1ccccc1/C=C/C=N/Nc1nc(N2CCCCC2)nc(N2CCCCC2)n1	79	.	.	.	.	.
CCCCOc1ccc(/C=C/C2=CC(C)(C)NC(=S)N2)cc1OCC	89	.	.	.	.	.
O=C(N/N=C/c1sc2ccccc2c1O)c1ccccc1	118.4	.	.	.	.	.
O=C(Nc1nc2ccc(F)cc2s1)C1CCN(S(=O)(=O)c2cc([N+](=O)[O-])ccc2Cl)CC1	76.6	.	.	.	.	.
N#C/C(=C\c1ccc(OCC(N)=O)cc1)S(=O)(=O)c1ccccc1	.	.	.	.	.	.
CCN1CCN(CCCNC(=O)c2ccc(NC(=O)C3=C(C)OCCS3)cc2)CC1	.	.	.	.	/	.
CCCCN(CC)C(=O)Cn1ncc2c3ccccc3n(CCC)c2c1=O	.	.	.	.	/	.
CC(C)N(CCn1c(SCC(=O)Nc2cccnc2Cl)nc2ccccc2c1=O)C(C)C	.	/	.	.	/	.
C/C(=N\NC(=O)Cc1ccc(Cl)cc1)c1ccccc1O	.	.	.	.	/	.
CC(C)(C)C(=O)NC(=S)NNC(=O)c1sc2ccccc2c1Cl	.	88.3	.	.	.	.
Cc1cc(C)c(C)c(S(=O)(=O)N2CCC(C(=O)NNC(=O)c3ccccc3O)CC2)c1C	119	?	.	.	/	.
CCc1cc(=S)n2c([nH]c3ccccc32)c1C#N	.	97	.	.	.	.
Cc1c(C)c2ccc(OCC(=O)N3CCN(C(=O)C4COc5ccccc5O4)CC3)cc2oc1=O (configuration not stated)	88	.	.	.	/	.
COc1ccccc1/C=C1\SC(=S)N(NS(=O)(=O)c2ccccc2)C1=O	.	91.1	.	.	/	.
COc1cc(OC)cc(-c2c(Sc3ccccc3)c3cc(-c4ccc(SC)cc4)ccc3n2C)c1	/	/	/	.	/	/
CC(=O)Nc1ccc(N=Nc2ccc(O)cc2)cc1	.	.	.	.	.	.
SMILES	SR-BI DiI inh	Calb FLC	MIN6 prolif	HTR2A ag	Insulin prom up	SR-BI DiI-HDL act
CC(=O)Nc1ccc(S(=O)(=O)N(C)c2ccc(OCC(=O)NCCc3ccccc3F)cc2)cc1	.	/	/	.	/	.
COc1ccc2nc(NC(=O)CCc3cc(OC)c(OC)c(OC)c3)sc2c1	72	.	.	.	.	.
O=C1/C(=N\S(=O)(=O)c2cccs2)C([n+]2cccc(Cc3ccccc3)c2)=C([O-])c2ccccc21	.	.	.	.	6.82	.
CSc1ccc(C2C(C(=O)c3ccco3)=C(O)C(=O)N2c2nnc(SC)s2)cc1 (configuration not stated)	.	.	.	.	/	.
Cc1c(C(=O)N2CCCCC2)sc(NC(=O)C2CC2)c1C#N	.	.	.	.	.	240.6
Cn1nccc1C(=O)N1CCCC(N2CCN(Cc3ccc4c(c3)OCO4)CC2)C1 (configuration not stated)	.	.	.	.	/	.
COc1ccccc1CCC(=O)Nc1ccc2c(c1)CN(CCCn1cccn1)CC2	.	.	.	.	/	.
COc1ccc(C(=O)c2[nH]c(N)c(C(=O)NCCc3c[nH]c4ccccc34)c2-c2ccc(Br)cc2)cc1	/	/	/	.	/	/
COC(=O)[C@]12CCCCC=C1N(Cc1ccc3c(c1)OCO3)C(=O)[C@H](CC(=O)NCC13CC4CC(CC(C4)C1)C3)C2	/	/	/	.	/	/
O=C(N/N=C/c1ccc(-c2cccc([N+](=O)[O-])c2)o1)c1ccccc1O	.	.	.	.	.	.
COc1ccc2nc(NC(=O)CCn3cccc3)sc2c1	.	.	.	.	.	.
Cc1ccccc1C(=O)N1CCN(c2ccc(NC(=O)c3ccccc3[N+](=O)[O-])cc2)CC1	78	.	.	.	.	.
CCC1=NN(C(=O)c2ccc(Br)cc2)C(O)(c2ccccc2)C1 (configuration not stated)	79.5	?	.	.	.	.
Cc1cc(NC(=O)c2sccc2C)n(-c2nc3ccccc3[nH]2)n1	78.2	.	.	.	.	.
COc1ccccc1C(=O)NC(=S)Nc1ccccc1N1CCCC1	74.7	.	.	.	/	.
CCCNC(=S)Nc1cc2oc3ccccc3c2cc1OC	88.9	.	.	.	/	.
Oc1cccc(Nc2ncnc3c2oc2ccccc23)c1	.	90.9	.	.	/	.
CC(=O)Oc1ccc(C(=O)Nc2cccc(C(=O)c3ccc(C)c(C)c3)c2)cc1	84	.	.	.	/	.
Nc1nc(N)c2c(ccc3c2ccn3Cc2cccc([N+](=O)[O-])c2)n1	/	/	/	.	/	/
Cn1c(O)c(N=NC(=S)Nc2ccccc2F)c2cc(S(=O)(=O)N3CCOCC3)ccc21	.	.	/	.	.	.
N#Cc1nc(-c2ccc(OCc3ccc(Cl)cc3)cc2)oc1N1CCOCC1	75.5	.	.	.	.	.
Cc1cc(C)nc(S/C=C/C(=O)c2ccccc2F)n1	.	.	.	.	.	.
N#Cc1c(Nc2ccccc2)[n+]([O-])c2ccc(Cl)cc2[n+]1[O-]	.	/	/	.	/	.
CN(c1cccc(Cl)c1)S(=O)(=O)c1cccc(C(=O)NC2=NCCS2)c1	.	.	.	.	3.5	.
CCc1sc(C(=O)Nc2ccc3c(c2)OCO3)cc1C	.	/	.	.	/	.
SMILES	SR-BI DiI inh	Calb FLC	MIN6 prolif	HTR2A ag	Insulin prom up	SR-BI DiI-HDL act
CC(C)c1cc(Cn2c3ccccc3c(=O)n2C(C)Cn2cc(-c3ccccc3)nn2)on1 (configuration not stated)	/	/	/	.	/	/
CSCCC(NC(=O)COc1ccccc1)C(=O)N(C)Cc1ccc(Cl)cc1Cl (configuration not stated)	.	/	.	.	/	.
COc1ccccc1/C=N/NC(=O)c1ccc(=O)n(C)c1	.	.	.	.	.	.
CCc1ccccc1NC(=S)NN	/	.	.	/	.	/
COc1cc(/C=N/NC(=O)c2ccc(COc3cc(C)ccc3C(C)C)cc2)cc(OC)c1O	.	.	.	.	.	.
O=C(OC1CC2CC1[C@H]1CCCCN1C2=O)N1CCN(S(=O)(=O)c2ccccc2)CC1 (some centres not stated)	/	/	/	.	/	/
